Reference: ChEMBL document CHEMBL2016466, “Design, synthesis, and biological evaluation of new diaminoquinazolines as β-catenin/Tcf4 pathway inhibitors” (J Med Chem, 2012)

Columns and labels:
SW480 = assay: Growth inhibition of human SW480 cells assessed as viable cells after 3 days using resazurin by […] assay; format: functional, cell-based; conditions: SW480, 72 h
Summary of the method: (§1)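 Cells grown in RPMI 1640 + 10% FBS + penicillin/streptomycin, trypsinized and seeded at 2 × 10³ cells/well. Compound added 24 h later as a concentration curve starting at 10 μg/mL with nine further 2-fold dilutions. After 3 days of exposure, viability was read with CellTiter-Blue (resazurin to resorufin). IC50 is the average of three separate experiments.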

TCF4/beta-catenin = TCF4/beta-catenin (Homo sapiens, UniProt P35222+Q9NQB0); assay: Inhibition of beta-catenin/TCF4 pathway expressed in HCT116 cells containing delta45S mutant after 24 hrs by luciferase reporter gene assay; format: cell-based; conditions: hct-116
Summary of the method: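 HCT116 cells at 1 × 10⁴/well, cotransfected with 50 ng TOP-FLASH reporter (Tcf4 binding sites) and 50 ng pTK-β-gal as internal control. At 4 h post-transfection, fresh medium with compound at various concentrations was added. Firefly luciferase was read 24 h after compound addition, normalized to β-galactosidase and expressed as a percentage of control luciferase activity.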

HCT-116 [1] = assay: Growth inhibition of human HCT116 cells assessed as viable cells after 3 days using resazurin by […] assay; format: functional, cell-based; conditions: HCT-116, 72 h; summary of the method: as §1
[2] = Ratio of IC50 for human HCT116 cells to IC50 for […]/TCF4 pathway expressed in HCT116 cells; format: cell-based; conditions: HCT-116
HCT-116 [3] = assay: Growth inhibition of human HCT116 cells assessed as clonogenic growth after 9 days using crystal violet staining; format: functional, cell-based; conditions: HCT-116, 216 h
Summary of the method: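 HCT116 cells in RPMI 1640 + 10% FBS + penicillin/streptomycin, plated at 300 cells/well in six-well plates 8 h before treatment with or without inhibitor (highest final concentration 1.5 μM). Incubated 9 days, then fixed with 10% acetic acid in methanol, stained with 0.05% crystal violet and colonies counted. IC50 is the average of three separate experiments.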

[4] = Solubility of the compound in water; format: physicochemical; conditions: buffer

TCF4/beta-catenin, sequence (P35222 2-781 limits assumed, stated change not applied): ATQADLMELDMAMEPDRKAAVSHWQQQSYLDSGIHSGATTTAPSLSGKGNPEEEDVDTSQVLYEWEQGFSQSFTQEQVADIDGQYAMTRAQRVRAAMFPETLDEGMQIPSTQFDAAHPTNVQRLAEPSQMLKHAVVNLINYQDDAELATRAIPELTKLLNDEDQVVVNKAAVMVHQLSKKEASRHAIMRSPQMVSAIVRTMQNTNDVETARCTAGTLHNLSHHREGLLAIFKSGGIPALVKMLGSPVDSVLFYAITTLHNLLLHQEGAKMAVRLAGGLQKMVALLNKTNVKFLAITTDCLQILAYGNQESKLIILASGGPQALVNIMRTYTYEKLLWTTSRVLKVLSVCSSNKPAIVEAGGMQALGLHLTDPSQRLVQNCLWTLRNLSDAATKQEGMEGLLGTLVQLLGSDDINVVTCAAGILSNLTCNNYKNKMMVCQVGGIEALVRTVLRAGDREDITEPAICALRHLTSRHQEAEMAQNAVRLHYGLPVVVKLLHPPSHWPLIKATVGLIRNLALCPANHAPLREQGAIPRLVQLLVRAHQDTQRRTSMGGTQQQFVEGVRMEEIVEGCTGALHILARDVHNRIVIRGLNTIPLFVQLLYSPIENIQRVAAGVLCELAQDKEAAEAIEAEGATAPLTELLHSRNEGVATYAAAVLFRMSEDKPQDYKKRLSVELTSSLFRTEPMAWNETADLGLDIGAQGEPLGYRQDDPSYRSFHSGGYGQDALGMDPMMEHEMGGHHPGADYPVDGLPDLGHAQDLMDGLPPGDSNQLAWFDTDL
TCF4/beta-catenin, sequence (Q9NQB0 whole entry, stated change not applied): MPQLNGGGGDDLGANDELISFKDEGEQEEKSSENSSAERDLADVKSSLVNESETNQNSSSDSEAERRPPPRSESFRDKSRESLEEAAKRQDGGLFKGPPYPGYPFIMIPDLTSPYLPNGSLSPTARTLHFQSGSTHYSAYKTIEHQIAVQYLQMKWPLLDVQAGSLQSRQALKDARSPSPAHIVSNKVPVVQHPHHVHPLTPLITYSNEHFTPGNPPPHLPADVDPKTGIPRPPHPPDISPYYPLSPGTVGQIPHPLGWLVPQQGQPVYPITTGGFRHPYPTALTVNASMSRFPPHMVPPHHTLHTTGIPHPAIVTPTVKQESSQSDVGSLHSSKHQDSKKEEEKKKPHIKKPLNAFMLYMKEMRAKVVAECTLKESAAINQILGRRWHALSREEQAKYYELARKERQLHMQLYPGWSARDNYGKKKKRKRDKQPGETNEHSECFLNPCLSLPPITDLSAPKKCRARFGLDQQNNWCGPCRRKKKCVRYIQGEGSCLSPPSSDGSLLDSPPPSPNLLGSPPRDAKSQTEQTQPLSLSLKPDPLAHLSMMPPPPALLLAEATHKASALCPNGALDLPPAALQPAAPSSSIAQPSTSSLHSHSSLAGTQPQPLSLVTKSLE

SMILES | IC50 (SW480) [nM] | IC50 (TCF4/beta-catenin) [nM] | IC50 (HCT-116 [1]) [nM] | Ratio IC50 [2] | IC50 (HCT-116 [3]) [nM] | solubility [4]
CCCNc1nc(NCc2ccc(C(=O)Nc3ccc(Cl)nc3)cc2)c2cc(C)ccc2n1 | 2100 | 2500 | 1500 | – | – | –
Cc1ccc(S(=O)(=O)Nc2ccc(CNc3nc(N4CCN(C)CC4)nc4ccccc34)cc2)cc1 | > 20000 | – | > 20000 | – | – | –
Cc1ccc2nc(N3CCNC(C)C3)nc(NCc3ccc(C(=O)NC4CCN(Cc5ccc(F)cc5)CC4)cc3)c2c1 (racemic) | 1000 | > 5000 | 2000 | – | – | –
Cc1ccc2nc(N3CCNC(C)C3)nc(NCc3ccc(C(=O)NCc4ccc(F)cc4)cc3)c2c1 (racemic) | 1400 | – | 2900 | – | – | –
O=C(Nc1ccc(F)cc1)c1ccc(CNc2nc(NC3CC3)nc3ccccc23)cc1 | 2600 | – | 2700 | – | – | –
CN(C)c1nc(NCc2ccc(NC(=O)c3ccc(F)cc3)cc2)c2ccccc2n1 | 2200 | – | 1300 | – | – | –
CC1CN(c2nc(NCc3ccc(C(=O)Nc4ccc(F)cc4)cc3)c3ccccc3n2)CCN1 (racemic) | 3200 | > 5000 | 2800 | – | – | –
CNc1nc(NCc2ccc(NC(=O)c3ccc(F)cc3)cc2)c2ccccc2n1 | 2000 | 3500 | 1600 | 2 | – | –
CN(C)CCCNc1nc(NCc2ccc(NC(=O)c3ccc(F)cc3)cc2)c2ccccc2n1 | 14000 | – | 10000 | – | – | –
CCCNc1nc(NCc2ccc(C(=O)N3CCC(C(=O)NCc4ccc(F)cc4)CC3)cc2)c2cc(C)ccc2n1 | 5200 | – | 4600 | – | – | –
CCCNc1nc(NCc2ccc(C(=O)NCCc3ccc(F)cc3)cc2)c2cc(C)ccc2n1 | 1600 | 2000 | 1600 | – | – | –
CN(C)c1nc(NCc2ccc(NC(=O)c3ccncc3)cc2)c2ccccc2n1 | 11000 | – | 15000 | – | – | –
CNc1nc(NCc2ccc(C(=O)Nc3ccc(F)cc3)cc2)c2ccccc2n1 | 4100 | – | 2900 | – | – | –
CCCNc1nc(NCc2ccc(C(=O)N3CCC(C(=O)NCc4ccc(F)cc4)CC3)cc2)c2ccccc2n1 | 5700 | – | 5500 | – | – | –
CCNc1nc(NCc2ccc(NC(=O)c3ccc(F)cc3)cc2Cl)c2ccccc2n1 | 1600 | – | 1500 | – | – | –
CNc1ncc(C)c(NCc2ccc(NC(=O)c3ccc(F)cc3)cc2)n1 | > 20000 | – | > 20000 | – | – | –
CCNc1nc(NCc2ccc(C(=O)Nc3ccc(F)cc3)cc2)c2ccccc2n1 | 2500 | 3500 | 1900 | – | – | –
Cc1ccc2nc(N(C)C)nc(NCc3ccc(C(=O)N4CCC(C(=O)NCc5ccc(F)cc5)CC4)cc3)c2c1 | 5600 | – | 5600 | – | – | –
CN1CCN(c2nc(NCc3ccc(NC(=O)c4ccc(F)cc4)cc3)c3ccccc3n2)CC1 | 2500 | – | 1800 | – | – | –
Cc1ccc(S(=O)(=O)Nc2ccc(CNc3nc(N(C)C)nc4ccccc34)cc2)cc1 | 13000 | – | 11000 | – | – | –
CCNc1nc(NCc2ccc(C(=O)N[C@H]3C[C@@H]3c3ccccc3)cc2)c2cc(C)ccc2n1 (relative stereo) | 1800 | 3500 | 1700 | – | – | –
CN(C)CCCNc1nc(NCc2ccc(NC(=O)c3ccc(CN4CCN(C)CC4)cc3)cc2)c2ccccc2n1 | > 20000 | – | > 20000 | – | – | –
CCCCNc1nc(NCc2ccc(C(=O)Nc3ccc(F)cc3)cc2)c2ccccc2n1 | 1000 | 1500 | 1400 | – | 381 | –
Cc1ccc2nc(N(C)C)nc(NCc3ccc(C(=O)N[C@H]4C[C@@H]4c4ccccc4)cc3)c2c1 (relative stereo) | 2400 | 3000 | 1300 | – | – | –
CCNc1ncc(C)c(NCc2ccc(NC(=O)c3ccc(F)cc3)cc2)n1 | > 20000 | – | > 20000 | – | – | –
C=CCNc1nc(NCc2ccc(C(=O)NC3CCN(C(=O)c4ccc(F)cc4)CC3)cc2)c2cc(C)ccc2n1 | 5200 | – | 6900 | – | – | –
CNc1nc(NCc2ccc(NS(=O)(=O)c3ccc(C)cc3)cc2)c2ccccc2n1 | 4900 | – | 5800 | – | – | –

SMILES | IC50 (SW480) [nM] | IC50 (TCF4/beta-catenin) [nM] | IC50 (HCT-116 [1]) [nM] | Ratio IC50 [2] | IC50 (HCT-116 [3]) [nM] | solubility [4]
CNc1nc(NCc2ccc(NC(=O)c3ccc(CN4CCN(C)CC4)cc3)cc2)c2ccccc2n1 | 11000 | – | 10000 | – | – | –
CCCNc1nc(NCc2ccc(NC(=O)c3ccc(F)cc3)cc2)c2ccccc2n1 | 2000 | 2500 | 1700 | 2 | – | –
CNc1nc(NCc2ccc(NC(=O)c3ccncc3)cc2)c2ccccc2n1 | > 20000 | – | > 20000 | – | – | –
Cc1ccc2nc(N(C)C)nc(NCc3ccc(C(=O)NC4CCN(Cc5ccc(F)cc5)CC4)cc3)c2c1 | 1100 | 2500 | 800 | – | 313 | –
CNc1nc(NCc2ccc(NS(=O)(=O)c3ccc(F)cc3)cc2)c2ccccc2n1 | 4800 | – | 5300 | – | – | –
CNc1nc(NCc2ccc(C(=O)NC3CCN(Cc4ccc(F)cc4)CC3)cc2)c2cc(C)ccc2n1 | 1300 | 3000 | 1200 | – | – | –
CCNc1nc(NCc2ccc(NC(=O)c3ccc(F)cc3)cc2)c2ccccc2n1 | 2300 | 3000 | 1400 | 2 | – | –
C=CCNc1nc(NCc2ccc(C(=O)Nc3ccc(F)cc3)cc2)c2cc(C)ccc2n1 | 10000 | – | 13000 | – | – | –
CCCNc1nc2ccccc2c(NCc2ccc(NC(=O)c3ccc(F)cc3)cc2)c1C#N | > 20000 | – | > 20000 | – | – | –
CNc1nc(NCc2ccc(C(=O)NCCc3ccc(F)cc3)cc2)c2cc(C)ccc2n1 | 1500 | 1000 | 1100 | – | – | –
CNc1nc2ccccc2c(NCc2ccc(NC(=O)c3ccc(F)cc3)cc2)c1C#N | > 20000 | – | > 20000 | – | – | –
CCCNc1nc(NCc2ccc(C(=O)Nc3ccc(F)cc3)cc2)c2cc(C)ccc2n1 | 1300 | – | 1200 | – | – | soluble
CNc1nc(NCc2ccc(NC(=O)c3ccc(F)cc3)cc2Cl)c2ccccc2n1 | 2300 | – | 2000 | – | – | –
CN(C)c1nc(NCc2ccc(C(=O)Nc3ccc(F)cc3)cc2)c2ccccc2n1 | 2600 | 3000 | 1900 | – | – | –
CN1CCN(c2nc(NCc3ccc(NC(=O)c4ccncc4)cc3)c3ccccc3n2)CC1 | > 20000 | – | > 20000 | – | – | –
Cc1ccc2nc(N(C)C)nc(NCc3ccc(C(=O)NCCc4ccc(F)cc4)cc3)c2c1 | 1400 | 1500 | 600 | – | 264 | –
Cc1ccc2nc(N(C)C)nc(NCc3ccc(C(=O)Nc4ccc(Cl)nc4)cc3)c2c1 | 1100 | 2500 | 1300 | – | – | –
CCCNc1nc(NCc2ccc(C(=O)NCc3ccc(F)cc3)cc2)c2cc(C)ccc2n1 | 2200 | – | 4400 | – | – | –
CNc1ncc(Br)c(NCc2ccc(NC(=O)c3ccc(F)cc3)cc2)n1 | > 20000 | – | > 20000 | – | – | –
O=S(=O)(Nc1ccc(CNc2nc(NC3CC3)nc3ccccc23)cc1)c1ccc(F)cc1 | 4100 | – | 4900 | – | – | –
CCCNc1nc(NCc2ccc(C(=O)NC3CCN(C(=O)c4ccc(F)cc4)CC3)cc2)c2cc(C)ccc2n1 | 5500 | – | 6800 | – | – | –
CCCNc1nc(NCc2ccc(C(=O)NC3CCN(Cc4ccc(F)cc4)CC3)cc2)c2cc(C)ccc2n1 | 1100 | 3000 | 1600 | – | – | –
Cc1ccc2nc(N(C)C)nc(NCc3ccc(C(=O)NCc4ccc(F)cc4)cc3)c2c1 | 1100 | 2000 | 900 | – | 298 | –
C=CCNc1nc(NCc2ccc(C(=O)Nc3ccc(F)cc3)cc2)c2ccccc2n1 | 11000 | – | 14000 | – | – | –
CCCNc1nc(NCc2ccc(C(=O)Nc3ccc(F)cc3)cc2)c2ccccc2n1 | 1600 | 3000 | 1500 | – | 684 | –
CN(C)c1nc(NCc2ccc(C(=O)N3CCC(C(=O)NCc4ccc(F)cc4)CC3)cc2)c2ccccc2n1 | 5500 | – | 5700 | – | – | –
